Source: ChEMBL document CHEMBL4689842, “EUbOPEN Chemogenomics Library wave 1” (2021)

Key:
Type in all cases: toxicity, cell-based
U2OS = assay: Incucyte cell viability with U2OS; details: human, 10 µM, compound concentration 10 uM; further: filed as whole numbers so only -1 and 0 and 1 occur
Fibroblast [1] = assay: Incucyte cell viability with human fibroblast; details: 10 µM, compound concentration 10 uM; further: filed as whole numbers so only -1 and 0 and 1 occur
HEK-293T = assay: Incucyte cell viability with HEK293T; details: human, 10 µM, compound concentration 10 uM; further: filed as whole numbers so only -1 and 0 and 1 occur
Fibroblast [2] = assay: Multiplex assay against human fibroblast
How it was run: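 Per cents of healthy-nucleus cells form the tubulin, mitochondrial-mass and membrane-permeability phenotype values. Live cells were stained at seeding with Hoechst33342, BioTracker Green Microtubule Cytoskeleton Dye, MitoTracker Red and Annexin V Alexa Fluor 680. After compound addition they were imaged on a CQ1 microscope at 37°C and 5% CO2, and CellPathfinder machine-learning gating split them into Hoechst high-intensity objects or normal cells, normal cells into healthy, pyknosed or fragmented nuclei, and pyknosed cells into mitotic or apoptotic.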

[3] = 0 h, replicate number 2, timepoint 0 hours
[4] = 18 h, replicate number 1, timepoint 18 hours
[5] = 24 h, replicate number 1, timepoint 24 hours
[6] = 12 h, 1 µM, compound concentration 1 uM, replicate 1
[7] = 12 h, 1 µM, compound concentration 1 uM, replicate 2
[8] = 12 h, 10 µM, compound concentration 10 uM, replicate 1
[9] = 12 h, 10 µM, compound concentration 10 uM, replicate 2
[10] = 24 h, 1 µM, compound concentration 1 uM, replicate 1
[11] = 24 h, 1 µM, compound concentration 1 uM, replicate 2
[12] = 24 h, 10 µM, compound concentration 10 uM, replicate 1
[13] = 24 h, 10 µM, compound concentration 10 uM, replicate 2

SMILES: NC(=O)c1ccc2nc(-c3ccc(C4(N)CCC4)cc3)c(-c3ccccc3)n2n1 [BAY-1125976]
- Growth Rate (U2OS; [3]): 0
- Growth Rate (U2OS; [4]): 1
- Growth Rate (U2OS; [5]): 1
- Growth Rate (Fibroblast [1]; 0 h, replicate number 1, timepoint 0 hours): 1
- Growth Rate (Fibroblast [1]; [3]): 0
- Growth Rate (Fibroblast [1]; [5]): 1
- Growth Rate (HEK-293T; 6 h, replicate number 1, timepoint 6 hours): 0
- Growth Rate (HEK-293T; 12 h, replicate number 1, timepoint 12 hours): 0
- Growth Rate (HEK-293T; [4]): 0
- Growth Rate (HEK-293T; [5]): 0
- Population Apoptotic (%) (Fibroblast [2]; [6]): 72%
- Population Fragmented Nuclei (%) (Fibroblast [2]; [6]): 53%
- Population Healthy Nuclei (%) (Fibroblast [2]; [6]): 33%
- Population Hoechst High Intensity Objects (%) (Fibroblast [2]; [6]): 38%
- Population Mitochondria Different-Phenotype (%) (Fibroblast [2]; [6]): 0%
- Population Mitotic Cells (%) (Fibroblast [2]; [6]): 27%
- Population Normal (%) (Fibroblast [2]; [6]): 61%
- Population Pyknosed Nuclei (%) (Fibroblast [2]; [6]): 13%
- Population Tubulin-Different-Phenotype (%) (Fibroblast [2]; [6]): 29%
- Total Cell Count (Fibroblast [2]; [6]): 587
- Population Apoptotic (%) (Fibroblast [2]; [7]): 87%
- Population Fragmented Nuclei (%) (Fibroblast [2]; [7]): 56%
- Population Healthy Nuclei (%) (Fibroblast [2]; [7]): 31%
- Population Hoechst High Intensity Objects (%) (Fibroblast [2]; [7]): 51%
- Population Mitochondria Different-Phenotype (%) (Fibroblast [2]; [7]): 15%
- Population Mitotic Cells (%) (Fibroblast [2]; [7]): 12%
- Population Normal (%) (Fibroblast [2]; [7]): 48%
- Population Pyknosed Nuclei (%) (Fibroblast [2]; [7]): 12%
- Population Tubulin-Different-Phenotype (%) (Fibroblast [2]; [7]): 25%
- Total Cell Count (Fibroblast [2]; [7]): 131
- Population Apoptotic (%) (Fibroblast [2]; [8]): 59%
- Population Fragmented Nuclei (%) (Fibroblast [2]; [8]): 27%
- Population Healthy Nuclei (%) (Fibroblast [2]; [8]): 51%
- Population Hoechst High Intensity Objects (%) (Fibroblast [2]; [8]): 13%
- Population Mitochondria Different-Phenotype (%) (Fibroblast [2]; [8]): 3%
- Population Mitotic Cells (%) (Fibroblast [2]; [8]): 40%
- Population Normal (%) (Fibroblast [2]; [8]): 86%
- Population Pyknosed Nuclei (%) (Fibroblast [2]; [8]): 20%
- Population Tubulin-Different-Phenotype (%) (Fibroblast [2]; [8]): 2%
- Total Cell Count (Fibroblast [2]; [8]): 208
- Population Apoptotic (%) (Fibroblast [2]; [9]): 20%
- Population Fragmented Nuclei (%) (Fibroblast [2]; [9]): 54%
- Population Healthy Nuclei (%) (Fibroblast [2]; [9]): 36%
- Population Hoechst High Intensity Objects (%) (Fibroblast [2]; [9]): 40%
- Population Mitochondria Different-Phenotype (%) (Fibroblast [2]; [9]): 0%
- Population Mitotic Cells (%) (Fibroblast [2]; [9]): 80%
- Population Normal (%) (Fibroblast [2]; [9]): 59%
- Population Pyknosed Nuclei (%) (Fibroblast [2]; [9]): 10%
- Population Tubulin-Different-Phenotype (%) (Fibroblast [2]; [9]): 5%
- Total Cell Count (Fibroblast [2]; [9]): 84
- Population Apoptotic (%) (Fibroblast [2]; [10]): 78%
- Population Fragmented Nuclei (%) (Fibroblast [2]; [10]): 53%
- Population Healthy Nuclei (%) (Fibroblast [2]; [10]): 36%
- Population Hoechst High Intensity Objects (%) (Fibroblast [2]; [10]): 41%
- Population Mitochondria Different-Phenotype (%) (Fibroblast [2]; [10]): 2%
- Population Mitotic Cells (%) (Fibroblast [2]; [10]): 21%
- Population Normal (%) (Fibroblast [2]; [10]): 58%
- Population Pyknosed Nuclei (%) (Fibroblast [2]; [10]): 10%
- Population Tubulin-Different-Phenotype (%) (Fibroblast [2]; [10]): 20%
- Total Cell Count (Fibroblast [2]; [10]): 564
- Population Apoptotic (%) (Fibroblast [2]; [11]): 63%
- Population Fragmented Nuclei (%) (Fibroblast [2]; [11]): 63%
- Population Healthy Nuclei (%) (Fibroblast [2]; [11]): 22%
- Population Hoechst High Intensity Objects (%) (Fibroblast [2]; [11]): 39%
- Population Mitochondria Different-Phenotype (%) (Fibroblast [2]; [11]): 11%
- Population Mitotic Cells (%) (Fibroblast [2]; [11]): 36%
- Population Normal (%) (Fibroblast [2]; [11]): 60%
- Population Pyknosed Nuclei (%) (Fibroblast [2]; [11]): 14%
- Population Tubulin-Different-Phenotype (%) (Fibroblast [2]; [11]): 47%
- Total Cell Count (Fibroblast [2]; [11]): 128
- Population Apoptotic (%) (Fibroblast [2]; [12]): 52%
- Population Fragmented Nuclei (%) (Fibroblast [2]; [12]): 19%
- Population Healthy Nuclei (%) (Fibroblast [2]; [12]): 65%
- Population Hoechst High Intensity Objects (%) (Fibroblast [2]; [12]): 15%
- Population Mitochondria Different-Phenotype (%) (Fibroblast [2]; [12]): 2%
- Population Mitotic Cells (%) (Fibroblast [2]; [12]): 48%
- Population Normal (%) (Fibroblast [2]; [12]): 84%
- Population Pyknosed Nuclei (%) (Fibroblast [2]; [12]): 15%
- Population Tubulin-Different-Phenotype (%) (Fibroblast [2]; [12]): 3%
- Total Cell Count (Fibroblast [2]; [12]): 192
- Population Apoptotic (%) (Fibroblast [2]; [13]): 28%
- Population Fragmented Nuclei (%) (Fibroblast [2]; [13]): 45%
- Population Healthy Nuclei (%) (Fibroblast [2]; [13]): 41%
- Population Hoechst High Intensity Objects (%) (Fibroblast [2]; [13]): 36%
- Population Mitochondria Different-Phenotype (%) (Fibroblast [2]; [13]): 4%
- Population Mitotic Cells (%) (Fibroblast [2]; [13]): 71%
- Population Normal (%) (Fibroblast [2]; [13]): 63%
- Population Pyknosed Nuclei (%) (Fibroblast [2]; [13]): 13%
- Population Tubulin-Different-Phenotype (%) (Fibroblast [2]; [13]): 0%
- Total Cell Count (Fibroblast [2]; [13]): 80
